≈ marks a conversion by molar mass, not a printed value. Calls of active or inactive are those of the source.
Assays:
[1] = species on record: Homo sapiens; assay: Selectivity ratio of IC50 for antagonist activity at human LPA5 receptor expressed in RH7777 cells assessed as inhibition of LPA-induced cAMP accumulation to IC50 for antagonist activity at human LPA5 receptor expressed in RH7777 cells assessed as inhibition of LPA-induced calcium mobilization; type: cell-based
[2] = molecular target: T1, Lysophosphatidic acid receptor 5 (Homo sapiens, UniProt Q9H1C0); assay: Antagonist activity at human LPA5 receptor expressed in RH7777 cells assessed as inhibition of EC80 concentration of LPA-induced cAMP accumulation preincubated for 30 mins followed by Eu-cAMP tracer addition and measured after 1 hr by TR-FRET assay relative to hexadecyl LPA; type: functional, cell-based; settings: filed as antagonist
T1 sequence (Q9H1C0 whole entry): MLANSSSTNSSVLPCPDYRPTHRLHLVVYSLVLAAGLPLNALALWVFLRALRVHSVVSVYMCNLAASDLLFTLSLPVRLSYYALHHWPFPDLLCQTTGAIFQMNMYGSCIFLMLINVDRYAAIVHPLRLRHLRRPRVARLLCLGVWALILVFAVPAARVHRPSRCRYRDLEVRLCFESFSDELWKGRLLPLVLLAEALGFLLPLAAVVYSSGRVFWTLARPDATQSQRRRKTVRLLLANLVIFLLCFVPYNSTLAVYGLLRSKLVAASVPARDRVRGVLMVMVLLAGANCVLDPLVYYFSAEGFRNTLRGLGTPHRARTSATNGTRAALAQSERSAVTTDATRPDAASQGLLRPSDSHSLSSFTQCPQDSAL
Outline: (§1)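 hLPA5-RH7777 cells, switched to 0.2% FBS medium 20 h prior, lifted with versene, 2,000 cells/well in HBSS/5 mM HEPES/0.1% BSA/0.5 mM IBMX pH 7.4. Compound dilutions with hexadecyl LPA 16:0 EC80 (300 nM) plus forskolin, 30 min room temperature; LANCE Ultra Eu-cAMP tracer/ULight-anti-cAMP 1 h; TR-FRET 665 nm converted to cAMP via standard curve. Three-parameter logistic IC50; ≥3 experiments in duplicate.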

[3] = molecular target: T1, Lysophosphatidic acid receptor 5; assay: Antagonist activity at human LPA5 receptor expressed in RH7777 cells assessed as inhibition of EC80 concentration of hexadecyl LPA-induced calcium mobilization incubated for 15 mins by FLIPR method; type: functional, cell-based
[4] = molecular target: T1, Lysophosphatidic acid receptor 5; assay: Antagonist activity at human LPA5 receptor expressed in RH7777 cells assessed as inhibition of EC80 concentration of LPA-induced cAMP accumulation preincubated for 30 mins followed by Eu-cAMP tracer addition and measured after 1 hr by TR-FRET assay; type: functional, cell-based; outline: as §1
[5] = species on record: Rattus norvegicus; assay: Antinociceptive activity in CCI surgery-neuropathic pain induced Sprague-Dawley rat model assessed as reduction in paw threshold pain measured after 2 hrs; type: functional, organism-based; settings: dose 32.0 mg/kg
Outline: (§2)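 Male Sprague-Dawley rats (n=6), ketamine/xylazine anesthesia; four chromic gut ligatures ~1 mm apart around the right sciatic nerve. Drugs i.p. in DMSO/emulphor/saline (AS2717638 in propylene glycol vehicle), single or cumulative dosing with paw withdrawal threshold (cut-off 26 g) measured every 30 min.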

[6] = tested on: Rattus norvegicus; assay: Antinociceptive activity in CCI surgery-neuropathic pain induced Sprague-Dawley rat model assessed as reduction in paw threshold pain measured at 32 mg/kg, ip; type: functional, organism-based; settings: time 2.0 hrs, TDE = time-dependent effect; outline: as §2
[7] = tested on: Rattus norvegicus; assay: Antiallodynic activity against CFA-induced Sprague-Dawley rat inflammatory pain model assessed as reduction in paw withdrawal threshold at 32 mg/kg measured after 2 hrs; type: functional, organism-based
Outline: (§3)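 Adult male Sprague-Dawley rats (230–280 g, n=6/group); 0.1 ml CFA injected into right hind paw. Compounds i.p. (1–2 ml/kg) in 20% DMSO/10% emulphor/saline; AS2717638 in 30% propylene glycol vehicle. Mechanical paw withdrawal threshold (cut-off 26 g) measured every 30 min after single dose; two-way ANOVA, mean ± SEM.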

[8] = molecular target: T1, Lysophosphatidic acid receptor 5; assay: Antagonist activity at human LPA5 receptor expressed in RH7777 cells assessed as inhibition of EC80 concentration of hexadecyl LPA-induced calcium mobilization incubated for 15 mins by FLIPR method relative to hexadecyl LPA; type: functional, cell-based; settings: filed as antagonist
[9] = species on record: Rattus norvegicus; assay: Antiallodynic activity against CFA-induced mechanical allodynia Sprague-Dawley rat model assessed as reduction paw threshold pain measured after 2 hrs; type: functional, organism-based; settings: dose 32.0 mg/kg; outline: as §3
[10] = tested on: Rattus norvegicus; assay: Antiallodynic activity against CFA-induced mechanical allodynia Sprague-Dawley rat model assessed as reduction paw threshold pain measured at 32 mg/kg, ip; type: functional, organism-based; settings: time 2.0 hrs, TDE = time-dependent effect; outline: as §3
[11] = molecular target: T1, Lysophosphatidic acid receptor 5; assay: Agonist activity at human LPA5 receptor expressed in RH7777 cells assessed as calcium mobilization incubated for 15 mins by FLIPR method; type: functional, cell-based
Outline: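 RH7777 cells stably expressing hLPA5, plated 20,000/well in 0.2% FBS medium 18–20 h, loaded 45 min at 37 °C with Calcium 5 dye in HBSS/20 mM HEPES/2.5 mM probenecid pH 7.4. […] Duplicates.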

[12] = molecular target: Lysophosphatidic acid receptor 2 (Homo sapiens) (UniProt Q9HBW0); assay: Antagonist activity at human LPA2 receptor expressed in CHO cells assessed as inhibition of LPA-induced calcium mobilization at 10 uM incubated for 15 mins by FLIPR analysis relative to control; type: functional, cell-based
Lysophosphatidic acid receptor 2 (Homo sapiens), sequence (Q9HBW0 whole entry): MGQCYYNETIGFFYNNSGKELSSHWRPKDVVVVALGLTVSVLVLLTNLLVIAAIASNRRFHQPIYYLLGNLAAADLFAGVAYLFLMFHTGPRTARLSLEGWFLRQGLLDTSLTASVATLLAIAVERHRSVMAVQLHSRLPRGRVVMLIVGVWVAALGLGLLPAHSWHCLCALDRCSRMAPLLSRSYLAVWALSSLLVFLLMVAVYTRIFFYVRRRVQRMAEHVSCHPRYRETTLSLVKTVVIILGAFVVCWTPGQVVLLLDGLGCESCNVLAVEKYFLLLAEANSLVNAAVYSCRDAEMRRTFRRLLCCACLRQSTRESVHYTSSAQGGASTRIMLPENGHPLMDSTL
Outline: (§4)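 Calcium mobilization in CHO cells overexpressing LPA1, LPA2 or LPA3, run by a contract lab under its own protocols; compounds tested at single 10 μM.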

[13] = tested on: Rattus norvegicus; assay: Antiallodynic activity against CFA-induced Sprague-Dawley rat inflammatory pain model assessed as reduction in paw withdrawal threshold at 17.8 mg/kg measured after 5 hrs; type: functional, organism-based; outline: as §3
[14] = molecular target: Lysophosphatidic acid receptor 1 (Homo sapiens) (UniProt Q92633); assay: Antagonist activity at human LPA1 receptor expressed in CHO cells assessed as inhibition of LPA-induced calcium mobilization at 10 uM incubated for 15 mins by FLIPR analysis relative to control; type: functional, cell-based; outline: as §4
Lysophosphatidic acid receptor 1 (Homo sapiens), sequence (Q92633 whole entry): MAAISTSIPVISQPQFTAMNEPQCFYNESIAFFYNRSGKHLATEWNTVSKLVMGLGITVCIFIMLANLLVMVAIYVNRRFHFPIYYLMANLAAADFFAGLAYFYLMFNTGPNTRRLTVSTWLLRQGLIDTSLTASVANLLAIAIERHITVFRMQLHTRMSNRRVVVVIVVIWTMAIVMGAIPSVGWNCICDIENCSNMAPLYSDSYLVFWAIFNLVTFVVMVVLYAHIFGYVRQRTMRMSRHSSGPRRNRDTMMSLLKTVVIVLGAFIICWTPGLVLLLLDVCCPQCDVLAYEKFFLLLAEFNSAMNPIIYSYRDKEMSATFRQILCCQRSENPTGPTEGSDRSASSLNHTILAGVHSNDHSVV

[15] = Aqueous solubility of compound at pH 7.4; type: physicochemical; settings: aqueous medium
Outline: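 Kinetic solubility: 20 mM DMSO stock diluted into PBS (1 mM KH2PO4, 3 mM Na2HPO4, 155 mM NaCl) to a target of 400 μM; triplicates quantified by LC-MS/MS against matrix-matched standards.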

[16] = Apparent permeability across apical to basolateral side in MDCK-MDR1 cells incubated for 90 mins by LC-MS/MS analysis; type: ADME, cell-based, Canis lupus familiaris; settings: dog, mdck-mdr1, 1.5 h
Outline: (§5)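 MDCK-MDR1 cells (passage 5) grown 3 days on Transwell polycarbonate inserts; transport buffer HBSS/10 mM HEPES/0.25% BSA pH 7.4, 30 min preincubation 37 °C with TEER check. 10 μM test article added apical (A-to-B) or basolateral (B-to-A); receiver sampled at 30, 60, 90 min, LC-MS/MS. Papp = (dQ/dt)/(A·Ci); efflux ratio B-to-A/A-to-B. Atenolol, propranolol, digoxin references.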

[17] = molecular target: T2, Lysophosphatidic acid receptor 3 (Homo sapiens) (UniProt Q9UBY5); assay: Antagonist activity at human LPA3 receptor expressed in CHO cells assessed as inhibition of LPA-induced calcium mobilization at 10 uM incubated for 15 mins by FLIPR analysis relative to control; type: functional, cell-based; outline: as §4
T2 sequence (whole entry): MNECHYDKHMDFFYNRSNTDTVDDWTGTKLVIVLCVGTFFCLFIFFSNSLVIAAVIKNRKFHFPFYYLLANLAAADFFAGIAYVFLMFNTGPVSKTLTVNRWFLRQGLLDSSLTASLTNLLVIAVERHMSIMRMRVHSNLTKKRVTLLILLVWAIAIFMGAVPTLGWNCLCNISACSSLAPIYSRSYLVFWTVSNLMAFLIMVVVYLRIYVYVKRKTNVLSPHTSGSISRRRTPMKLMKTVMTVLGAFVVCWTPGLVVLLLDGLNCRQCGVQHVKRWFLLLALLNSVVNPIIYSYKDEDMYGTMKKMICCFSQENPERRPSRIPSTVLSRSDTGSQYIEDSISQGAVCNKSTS

[18] = molecular target: Lysophosphatidic acid receptor 4 (Homo sapiens) (UniProt Q99677); assay: Antagonist activity at human LPA4 receptor expressed in CHO cells assessed as inhibition of LPA-induced calcium accumulation preincubated for 30 mins followed by Eu-cAMP tracer addition and measured after 1 hr by TR-FRET assay relative to hexadecyl LPA; type: functional, cell-based
Lysophosphatidic acid receptor 4 (Homo sapiens), sequence (Q99677 whole entry): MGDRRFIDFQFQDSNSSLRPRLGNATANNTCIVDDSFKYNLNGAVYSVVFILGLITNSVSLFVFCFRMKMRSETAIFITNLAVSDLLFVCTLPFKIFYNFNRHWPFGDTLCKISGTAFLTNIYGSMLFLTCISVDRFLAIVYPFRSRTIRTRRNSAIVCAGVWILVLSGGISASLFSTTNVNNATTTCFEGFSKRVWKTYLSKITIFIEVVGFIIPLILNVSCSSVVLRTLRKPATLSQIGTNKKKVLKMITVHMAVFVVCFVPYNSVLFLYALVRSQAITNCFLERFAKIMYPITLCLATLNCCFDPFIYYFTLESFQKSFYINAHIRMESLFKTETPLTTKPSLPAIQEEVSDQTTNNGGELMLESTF

[19] = Substrate activity at P-glycoprotein (unknown origin) in MDCK-MDR1 cells assessed as efflux ratio of apparent permeability across basolateral to apical over apical to basolateral side measured after 90 mins by LC-MS/MS analysis; type: ADME, cell-based, Canis lupus familiaris; settings: dog, mdck-mdr1, 1.5 h; outline: as §5

Structure (SMILES)	inhibition [2] [%]	IC50 [3] [nM]	IC50 [4] [nM]	inhibition [8] [%]	Activity [11]	also measured
COc1cc2c(C(=O)N3CCC(C#N)CC3)cn(-c3cccc(N(C)C)c3)c(=O)c2cc1OC	92	102		89	inactive	
COc1cc2c(C(=O)N3CCC(F)CC3)cn(-c3ccc4occ(C)c4c3)c(=O)c2cc1OC	100	144	203	102	inactive	
CCCCCCCCCCCCCCCCOC[C@@H](O)COP(=O)(O)O						EC50 [3]: 15 nM; EC50 [4]: 95 nM
COc1cc2c(C(=O)N3CCC(C)CC3)cn(-c3cccc(N(C)C)c3)c(=O)c2cc1OC		160		105	inactive	
COc1cc2c(C(=O)N3CCCCC3C)cn(-c3cccc(N(C)C)c3)c(=O)c2cc1OC (racemic)		990		98	inactive	
COc1cc2c(=O)n(-c3cccc(N(C)C)c3)cc(C(=O)N3CCC(F)CC3)c2cc1OC(C)C		369		96	inactive	
COc1cc2c(C(=O)N3CCC(F)CC3)cn(-c3cccc(C(C)C)c3)c(=O)c2cc1OC	98	200	394	103	inactive	
COc1cc2c(C(=O)N3CCC(OC)CC3)cn(-c3cccc(N(C)C)c3)c(=O)c2cc1OC		640		89	inactive	
COc1cc2c(C(=O)N3CCCCC3)cn(-c3ccc4occc4c3)c(=O)c2cc1OC		1100		93	inactive	
COc1cc2c(C(=O)N3CCC(F)CC3)cn(-c3ccc4occc4c3)c(=O)c2cc1OC		1490		88	inactive	

Continued by falling IC50 [3], values first:

inhibition [2] [%]	IC50 [3] [nM]	IC50 [4] [nM]	inhibition [8] [%]	Activity [11]	Structure (SMILES)	also measured
	91		91	inactive	CC#CC1CCN(C(=O)c2cn(-c3cccc(N(C)C)c3)c(=O)c3cc(OC)c(OC)cc23)CC1	
89	87	790	104	inactive	COc1cc2c(C(=O)N3CCCCC3)cn(-c3cccc(N(C)C)c3)c(=O)c2cc1OC	
94	79	950	102	inactive	COc1cc2c(C(=O)N3CCC(F)CC3)cn(-c3cccc(N(C)C)c3)c(=O)c2cc1OC	
104	69	340	107	inactive	COc1cc2c(C(=O)N3CCC(F)CC3)cn(-c3ccc4scc(C)c4c3)c(=O)c2cc1OC	inhibition [12]: < 50%; Activity [13]: Active; inhibition [14]: < 50%; solubility kinetic [15]: 96.4 µM (≈ 46.3 µg/mL); Papp [16]: 22.2 10^-6 cm/s; inhibition [17]: < 50%; inhibition [18]: < 50%; Ratio [19]: 1.4
109	64	460	104	inactive	COc1cc2c(C(=O)N3CCCCC3)cn(-c3ccc4ccn(C)c4c3)c(=O)c2cc1OC	
94	58	570	104		CCN1CCc2ccc(-n3cc(C(=O)N4CCC(F)CC4)c4cc(OC)c(OC)cc4c3=O)cc21	
88	48	190	105	inactive	COc1cc2c(C(=O)N3CCCCC3)cn(-c3ccc4occ(C)c4c3)c(=O)c2cc1OC	
101	46		105	inactive	C#CC1CCN(C(=O)c2cn(-c3cccc(N(C)C)c3)c(=O)c3cc(OC)c(OC)cc23)CC1	
102	36	210	108		COc1cc2c(C(=O)N3CCCCC3)cn(-c3noc4ccc(C)cc34)c(=O)c2cc1OC	Ratio IC50 [1]: 5.8; Activity [5]: Dose-Dependent Effect; Activity [6]: Tde; Activity [7]: Active; Activity [9]: Dose-Dependent Effect; Activity [10]: Tde

Reference: ChEMBL document CHEMBL5352427, “Isoquinolone derivatives as lysophosphatidic acid receptor 5 (LPA5) antagonists: Investigation of structure-activity relationships, ADME properties and analgesic effects” (Eur J Med Chem, 2022)
